# Compounds with a hit are over-represented: about 3.3% of the library has one in this group of screens.
# rCAG RNA binder – r(CAG) repeat RNA binding; AID 651821; inhibition, % at 3 µM; 370,000 tested, 1.3% active; TO-PRO-1 dye displacement fluorescence;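 active means inhibition above the plate cutoff, the mean of all test compounds on that plate plus 3 SD, cut at about 35% in these data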;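 further: 0% = DMSO alone and 100% = 100 µM mitoxantrone as full dye displacement; higher means more dye released from RNA so lower well fluorescence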
# TCR-CD3 inh – human TCR-CD3 binding inhibition; TAMRA-labeled TCR probe fluorescence, biochemical; inhibition, % at 9.4 µM; 360,000 tested, 0.37% active; AID 651800; in the data active means inhibition above about 19%;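 further: recombinant mutant TCR 2C K166C tagged with TAMRA read by polarization; 0% = receptor in buffer alone and 100% = receptor with positive control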
# PRMT1 inh – blocks human protein arginine methyltransferase 1. recombinant PRMT1, activity-based probe fluorescence polarization. Q99873. 370,000 tested, 1.3% active. AID 652257. inhibition, % at 2.79 µM;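 active means inhibition above about 21% made by adding two undisclosed values, limit read from the data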
# SIAE inh – inhibitors of human sialic acid acetylesterase SIAE. Q9HAT2. SIAE FP-Rh probe binding, fluorescence polarization. inhibition, % at 9.66 µM. 370,000 tested, 0.69% active;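 active means inhibition above a cutoff: mean of compounds within the control limits plus 3 SD of those, cut at about 17% in these data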;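 further: 0% = plate median of compound wells and 100% = probe without SIAE protein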
# Target sequence (Q9HAT2 whole entry, looked up): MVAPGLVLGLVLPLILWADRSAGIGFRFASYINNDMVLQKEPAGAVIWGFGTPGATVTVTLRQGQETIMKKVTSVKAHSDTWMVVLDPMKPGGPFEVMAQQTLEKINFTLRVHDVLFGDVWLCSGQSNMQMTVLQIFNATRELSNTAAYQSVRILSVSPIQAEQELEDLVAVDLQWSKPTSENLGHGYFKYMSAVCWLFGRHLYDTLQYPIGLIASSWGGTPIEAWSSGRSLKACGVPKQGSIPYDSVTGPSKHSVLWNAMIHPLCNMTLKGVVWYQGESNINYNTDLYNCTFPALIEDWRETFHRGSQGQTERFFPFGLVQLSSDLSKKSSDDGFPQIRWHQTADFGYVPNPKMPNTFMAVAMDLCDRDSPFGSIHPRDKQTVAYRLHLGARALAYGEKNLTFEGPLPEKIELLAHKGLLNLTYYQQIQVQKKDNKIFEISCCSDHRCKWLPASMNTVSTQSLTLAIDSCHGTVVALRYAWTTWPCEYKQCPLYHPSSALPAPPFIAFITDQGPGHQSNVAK
# ABHD4 inh – inhibits mouse alpha/beta hydrolase domain 4 | Q8VD66 | inhibition, % at 8.92 µM | 370,000 tested, 0.54% active | purified mABHD4, FP-Rh probe fluorescence polarization;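 active means inhibition exceeding the mean over every tested compound plus 3 SD, cut at about 30% in these data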;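 further: 0% = plate median of compound wells and 100% = S159A mutant with DMSO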
#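 system = mouse ABHD4 enzyme, wild type | medium = HEPES pH 7.0, NaCl, Pluronic buffer | also added = FP-Rh probe | incubation = Enzyme–compound pre-incubation 45 min, then probe 60 min, both 25 °C | technique = fluorescence polarization, excitation 525 nm, emission 598 nm, BODIPY TMR filters | controls = S159A mutant high control, sample median low control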
# PRMT1 inh conf – PRMT1 (human) inhibition, FP confirmation. shares compounds with PRMT1 inh. recombinant His-PRMT1, activity-based probe fluorescence polarization. inhibition, % at 2.79 µM. 3,300 tested, 42% active;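 active means mean inhibition across replicates above the hit cutoff derived for the earlier primary screen, cut at about 22% in these data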
# * = called active by the depositor; · = no result shown.
SMILES,rCAG RNA binder,TCR-CD3 inh,PRMT1 inh,SIAE inh,ABHD4 inh,PRMT1 inh conf
COc1ccc2sc(C)[n+](C)c2c1,-5,-4,60*,-1,5,30*
O=C(NCc1ccccc1Cl)[C@H]1CCCN1C(=O)[C@H]1CCCN1C(=O)c1ccc(Cl)cc1,0,-6,-1,0,0,·
Cc1ccc(N2C(=O)C3CCCN3C2=S)cc1 (stereo unspecified),1,8,5,-7,7,·
OCCn1c(CSc2nnc(-c3ccco3)n2-c2ccccc2)nc2ccc(Cl)cc21,10,-1,39*,1,-16,34*
Cc1ccc(-c2nn(-c3ccccc3)cc2CO)cc1,-1,-4,3,-7,-5,·
O=C(Nc1ccccc1Oc1ccccc1)NC1CCCCN(Cc2ccc(Cl)cc2)C1=O (stereo unspecified),9,·,0,-5,3,·
Cc1sc2nc(SCC(=O)Nc3cccc(S(N)(=O)=O)c3)[nH]c(=O)c2c1C,20,1,27*,9,0,1
O=C(c1ccco1)N1CCC(Oc2cccnc2)CC1,0,·,-6,-3,5,·
CC(=O)N1N=C(c2cccc(NS(C)(=O)=O)c2)CC1c1cccs1 (stereo unspecified),-1,-1,1,-4,11,·
CCOc1ccc(CCNC(=O)c2cc3ccsc3n2C)cc1OC,1,·,-6,-19,-6,·
O=C(Nc1ccccc1)Nc1nc2ncccn2c1-c1ccc(F)cc1,2,·,1,0,-4,·
CCOC(=O)c1ccc(Nc2nc(-c3cccnc3)nc3ccccc23)cc1,4,-3,-2,-36,7,·
Cc1ccc(C)c(NC(=O)C2C3C=CC(O3)C2C(=O)O)c1 (stereo unspecified),1,-10,79*,-2,7,38*
Cc1ccccc1/C=N/Nc1nc2ccccc2[nH]1,3,-5,3,1,16,·
Cc1ccc(-n2ccnc(SCC(=O)NCCc3ccccc3)c2=O)cc1F,5,-7,59*,-5,5,42*
O=C(CNC(=O)c1cccs1)OCC(=O)c1ccc([N+](=O)[O-])cc1,0,-4,60*,-2,5,51*
NC(CSS(=O)(=O)O)=NCCC12CC3CC(CC(O)(C3)C1)C2,-2,5,41*,-3,3,44*
CCc1cc2cc(C)c(C)cc2nc1SCC(=O)NNC(=O)c1ccco1,18,2,29*,-4,-14,-2
CC(=O)Nc1ccc(SC[C@H](C)CN2CC[C@H](O)CCC2=O)cc1,-1,2,26*,1,3,38*
CCOc1ccc(N2C(=O)CC(NCCc3ccc(S(N)(=O)=O)cc3)C2=O)cc1 (stereo unspecified),5,5,53*,7,4,3
COc1ccc(Oc2c(Cl)cnn(-c3ccc(C(C)C)c(C)c3)c2=O)cc1,·,·,7,3,3,·
O=C(NCCc1ccccc1)OCc1cn(Cc2c(F)cccc2F)nn1,2,·,1,-1,3,·
COP(=O)(O)C(Cc1ccccc1)NC(=O)OCc1ccccc1 (stereo unspecified),3,·,-3,-1,-2,·
Cc1nc(SCc2ccc(O)c([N+](=O)[O-])c2)c([N+](=O)[O-])[nH]1,3,1,35*,4,25,-3
O=C(CCn1nnc(-c2cccs2)n1)NCc1cccs1,-1,·,-7,-4,2,·
SMILES,rCAG RNA binder,TCR-CD3 inh,PRMT1 inh,SIAE inh,ABHD4 inh,PRMT1 inh conf
Cc1cccc(Cn2cc(CN3CC(N(C)CCCOC(=O)c4cc(C)cc(C)c4)CS3(=O)=O)nn2)c1 (stereo unspecified),6,·,-2,2,-9,·
CCN(CC)CCSc1nc(O)c(-c2ccccc2)c(=O)n1-c1ccccc1,-2,-4,25*,3,-4,16
O=C(CCCCCn1c(SCc2ccncc2)nc2ccccc2c1=O)NCc1ccco1,-2,5,46*,1,2,9
O=C(Nc1ccc(C(=O)O)cc1)/C(=C\c1ccco1)NC(=O)c1ccc(Br)o1,6,15,25*,3,7,-4
CCOC(=O)CC(=O)CSc1ncnc2c1nnn2-c1ccccc1,15,-9,64*,1,13,92*
Cc1cnc(NC(=O)CCCc2nc3ccccc3s2)s1,-3,-5,49*,0,-7,21
O=C(NCc1ccccc1)c1ccc2c(=O)n(CC3CCCO3)c(=S)[nH]c2c1 (stereo unspecified),-2,-6,1,0,-9,·
O=C1C=CC(=O)N1CCCCCCN1C(=O)C=CC1=O,2,1,93*,9,5,90*
Cc1ccccc1N1C(=O)c2cccc3c(N(C)CCO)ccc(c23)C1=O,-140,4,71*,3,2,63*
CC(=O)Nc1ccc(S(=O)(=O)Nc2nc3ccccc3nc2Sc2nncn2C)cc1,-9,7,25*,-3,3,5
O=c1[nH]c2ccc(Cl)cc2c(-c2ccccc2)c1SC(=S)N1CCCCC1,9,-11,44*,-16,-4,24*
CC/C=C/C(=O)N1CC2(CC(c3cccc(NC(=O)CCCCC)c3)=NO2)C[C@H]1C(N)=O (stereo partly specified),5,-7,6,-4,-12,·
Oc1ccc(CNc2cccnc2)c2cccnc12,·,·,39*,10,6,34*
Cc1cc2nc3c(=O)n(C4CCCCC4)c(=O)[nH]c3nc2cc1N,-74,-3,94*,12,25,118*
Cc1ccc(N2C(=O)CC(Sc3ccccc3C(=O)O)C2=O)cc1C (stereo unspecified),3,-3,62*,-1,6,21
CC(=O)c1cc(F)ccc1OCC(=O)Nc1ccc2c(c1)OCO2,8,0,0,4,2,·
Brc1ccc(C2NCCS2)cc1 (stereo unspecified),3,2,32*,1,2,7
S=C1NC2=C(CCC/C2=C\c2ccc(Cl)cc2)C(c2ccc(Cl)cc2)N1 (stereo unspecified),8,-3,27*,0,6,15
CCOC(=O)C1CCN(c2nc(N)c3c(N)nc(SCC(=O)O)cc3c2C#N)CC1,35*,7,55*,-2,26,26*
COCCCNC(=O)CN1C(=O)C2CCCCN2C(=O)c2ccccc21 (stereo unspecified),0,·,0,-3,3,·
Cc1ccccc1CNC(=O)CCNS(=O)(=O)c1ccc(OC(F)(F)F)cc1,0,12,-16,1,3,·
